Test results: ChEMBL document CHEMBL5247576, “Modulation of autophagy by the novel mitochondrial complex I inhibitor Authipyrin” (Bioorg Med Chem, 2019)
The source made the active and inactive calls. The rule behind the calls is not given here.

Tests used:
[1] = target: Discoidin domain-containing receptor 2 (Homo sapiens, UniProt Q16832, N456S); assay: Inhibition of GST/His-tagged human recombinant DDR2 N456S mutant (422 to 855 residues) expressed in baculovirus expression system
In short: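 Kinase profiling panel (SelectScreen). The kinase was tested against decreasing concentrations of the compound, starting at a highest concentration of 1 μM, and IC50 was derived from the dose-response.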

[2] = target: T1, Inactive tyrosine-protein kinase PEAK1 (Homo sapiens, UniProt Q9H792); assay: Inhibition of PEAK1 (unknown origin)
T1 sequence (Q9H792 whole entry): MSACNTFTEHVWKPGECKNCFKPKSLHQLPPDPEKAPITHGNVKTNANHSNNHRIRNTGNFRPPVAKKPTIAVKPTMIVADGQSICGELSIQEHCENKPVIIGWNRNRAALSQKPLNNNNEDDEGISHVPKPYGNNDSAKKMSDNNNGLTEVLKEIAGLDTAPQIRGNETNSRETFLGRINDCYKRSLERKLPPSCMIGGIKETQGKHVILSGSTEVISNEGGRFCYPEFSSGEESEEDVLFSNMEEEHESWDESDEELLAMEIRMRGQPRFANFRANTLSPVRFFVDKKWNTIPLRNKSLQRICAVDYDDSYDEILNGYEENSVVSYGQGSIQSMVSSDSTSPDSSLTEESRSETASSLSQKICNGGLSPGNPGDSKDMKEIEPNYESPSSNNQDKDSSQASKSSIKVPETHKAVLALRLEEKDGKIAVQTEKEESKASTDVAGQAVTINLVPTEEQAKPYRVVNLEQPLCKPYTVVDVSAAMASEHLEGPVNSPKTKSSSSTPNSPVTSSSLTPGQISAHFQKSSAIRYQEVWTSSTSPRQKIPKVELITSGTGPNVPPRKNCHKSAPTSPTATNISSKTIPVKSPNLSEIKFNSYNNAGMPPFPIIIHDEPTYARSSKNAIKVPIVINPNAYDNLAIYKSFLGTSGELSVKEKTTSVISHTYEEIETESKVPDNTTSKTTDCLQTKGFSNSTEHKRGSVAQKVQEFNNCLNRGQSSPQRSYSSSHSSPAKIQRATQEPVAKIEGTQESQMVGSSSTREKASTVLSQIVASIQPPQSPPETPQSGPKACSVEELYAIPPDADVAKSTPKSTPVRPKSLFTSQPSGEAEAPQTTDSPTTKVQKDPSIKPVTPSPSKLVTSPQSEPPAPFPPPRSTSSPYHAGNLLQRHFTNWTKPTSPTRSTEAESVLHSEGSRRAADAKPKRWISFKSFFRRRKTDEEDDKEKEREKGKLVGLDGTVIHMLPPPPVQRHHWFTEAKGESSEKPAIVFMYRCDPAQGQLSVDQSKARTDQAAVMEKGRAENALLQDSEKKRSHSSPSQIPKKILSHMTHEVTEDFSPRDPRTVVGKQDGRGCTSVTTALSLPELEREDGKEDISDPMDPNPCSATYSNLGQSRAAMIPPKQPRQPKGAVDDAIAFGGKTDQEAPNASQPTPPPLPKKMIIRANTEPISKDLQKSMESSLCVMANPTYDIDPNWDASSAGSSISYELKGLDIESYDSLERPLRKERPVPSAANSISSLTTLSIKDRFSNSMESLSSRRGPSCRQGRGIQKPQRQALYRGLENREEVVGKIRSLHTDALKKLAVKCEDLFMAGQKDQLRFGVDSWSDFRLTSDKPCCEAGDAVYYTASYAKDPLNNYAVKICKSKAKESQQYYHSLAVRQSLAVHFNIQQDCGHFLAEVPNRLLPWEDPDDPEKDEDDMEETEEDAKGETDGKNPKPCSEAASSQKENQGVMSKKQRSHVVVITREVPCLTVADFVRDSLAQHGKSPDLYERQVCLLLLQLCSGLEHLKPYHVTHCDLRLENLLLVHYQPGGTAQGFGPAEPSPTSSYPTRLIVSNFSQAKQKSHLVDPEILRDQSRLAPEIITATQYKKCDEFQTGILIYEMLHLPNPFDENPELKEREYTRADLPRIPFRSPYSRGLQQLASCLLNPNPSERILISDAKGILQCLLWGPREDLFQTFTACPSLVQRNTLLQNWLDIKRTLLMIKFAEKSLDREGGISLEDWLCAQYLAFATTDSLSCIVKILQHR
In short: (§1)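 Follow-up on kinases showing more than 50% single-point inhibition. Each kinase was screened against decreasing compound concentrations, with a top concentration of 1 μM, to derive the IC50. Percent inhibition was also reported from this dose-response series.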

HEK-293T = assay: Inhibition of starvation-induced autophagy in human HEK293T cells assessed as reduction of LC3-II lipidation at 1 uM in presence of chloroquine by immunoblotting analysis; assay type: functional, cell-based
In short: (§2)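 Cells were starved in EBSS for the indicated times, with or without chloroquine (50 μM) and compound (1 μM). Cells were then lysed and LC3 lipidation was assessed by immunoblot. n = 3.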

MCF7 [3] = assay: Inhibition of mitochondrial complex I in human MCF7 cells expressing LC3 by Seahorse XF plasma membrane permeabilizer analysis; assay type: cell membranes
In short: (§3)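 MCF7/LC3 cells were permeabilized with plasma membrane permeabilizer, then given DMSO, compound (1 μM) or a complex-specific control inhibitor together with that complex's substrates. Oligomycin and antimycin A injections followed. Oxygen consumption rate was read on a Seahorse XF analyzer. Data are mean ± SD, n = 3.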

[4] = target: Cyclin-dependent kinase 19 (Homo sapiens) (UniProt Q9BWU1); assay: Inhibition of GST-tagged human recombinant CDK11 (1 to 795 residues) expressed in baculovirus expression system at 1 uM relative to control
Sequence of Cyclin-dependent kinase 19 (Homo sapiens) (Q9BWU1 whole entry, the tested form may be a part): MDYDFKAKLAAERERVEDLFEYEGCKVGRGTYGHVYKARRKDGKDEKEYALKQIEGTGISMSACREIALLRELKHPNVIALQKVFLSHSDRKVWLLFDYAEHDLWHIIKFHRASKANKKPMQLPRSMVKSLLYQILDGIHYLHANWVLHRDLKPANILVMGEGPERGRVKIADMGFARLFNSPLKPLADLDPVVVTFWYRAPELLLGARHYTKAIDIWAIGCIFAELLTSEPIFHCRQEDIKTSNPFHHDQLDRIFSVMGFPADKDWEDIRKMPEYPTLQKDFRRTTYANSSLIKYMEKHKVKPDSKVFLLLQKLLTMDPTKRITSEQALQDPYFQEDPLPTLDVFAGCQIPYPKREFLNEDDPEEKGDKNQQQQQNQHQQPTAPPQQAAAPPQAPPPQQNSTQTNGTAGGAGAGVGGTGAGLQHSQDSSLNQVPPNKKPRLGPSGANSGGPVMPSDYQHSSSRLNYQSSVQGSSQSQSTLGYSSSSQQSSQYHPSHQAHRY
In short: (§4)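 Single-point kinase profiling run at 1 μM compound against a full kinase panel. Values are percent inhibition of kinase activity.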

[5] = tested on: T2, Discoidin domain-containing receptor 2 (Homo sapiens), Q16832 [N456S]; assay: Inhibition of GST/His-tagged human recombinant DDR2 N456S mutant (422 to 855 residues) expressed in baculovirus expression system at 1 uM relative to control
T2 sequence (whole entry): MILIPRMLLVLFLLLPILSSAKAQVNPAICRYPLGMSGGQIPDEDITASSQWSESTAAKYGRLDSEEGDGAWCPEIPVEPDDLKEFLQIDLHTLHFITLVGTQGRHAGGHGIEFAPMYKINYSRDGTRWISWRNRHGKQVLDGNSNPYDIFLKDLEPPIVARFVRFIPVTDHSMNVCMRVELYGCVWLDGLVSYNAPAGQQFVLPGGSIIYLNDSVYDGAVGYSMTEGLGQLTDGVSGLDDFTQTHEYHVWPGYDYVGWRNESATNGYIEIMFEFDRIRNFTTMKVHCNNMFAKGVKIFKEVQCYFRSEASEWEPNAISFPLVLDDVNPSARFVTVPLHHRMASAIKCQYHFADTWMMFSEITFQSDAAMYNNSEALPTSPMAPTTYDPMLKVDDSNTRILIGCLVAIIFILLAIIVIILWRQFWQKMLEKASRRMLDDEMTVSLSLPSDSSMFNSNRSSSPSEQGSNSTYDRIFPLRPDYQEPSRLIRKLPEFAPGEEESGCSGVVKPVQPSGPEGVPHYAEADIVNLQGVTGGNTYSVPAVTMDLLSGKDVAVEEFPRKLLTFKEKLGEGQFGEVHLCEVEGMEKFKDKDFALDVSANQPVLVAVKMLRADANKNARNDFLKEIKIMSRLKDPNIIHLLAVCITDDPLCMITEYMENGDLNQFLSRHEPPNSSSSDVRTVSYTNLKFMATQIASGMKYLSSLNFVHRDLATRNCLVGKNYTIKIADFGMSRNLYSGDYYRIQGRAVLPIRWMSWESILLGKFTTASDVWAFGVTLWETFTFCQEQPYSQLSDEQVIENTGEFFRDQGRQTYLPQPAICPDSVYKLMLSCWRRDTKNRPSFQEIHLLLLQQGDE
In short: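 Single-point kinase panel (SelectScreen) run with the compound at 1 μM. Activity is reported as percent inhibition.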

HeLa = assay: Inhibition of starvation-induced autophagy in human HeLa cells assessed as reduction of LC3-II lipidation at 1 uM in presence of chloroquine by immunoblotting analysis; assay type: functional, cell-based; in short: as §2
MCF7 [6] = assay: Inhibition of mitochondrial complex II in human MCF7 cells expressing LC3 by Seahorse XF plasma membrane permeabilizer analysis; assay type: cell membranes; in short: as §3
[7] = Inhibition of starvation-induced autophagy in human MCF7 cells expressing eGFP-tagged LC3 incubated for 3 hrs in presence of chloroquine by automated fluorescence microscopy
[8] = target: T3, Serine/threonine-protein kinase haspin (Homo sapiens) (UniProt Q8TF76); assay: Inhibition of GST-tagged human recombinant haspin (471 to 798 residues) expressed in insect cells at 1 uM relative to control; in short: as §4
T3 sequence (whole entry): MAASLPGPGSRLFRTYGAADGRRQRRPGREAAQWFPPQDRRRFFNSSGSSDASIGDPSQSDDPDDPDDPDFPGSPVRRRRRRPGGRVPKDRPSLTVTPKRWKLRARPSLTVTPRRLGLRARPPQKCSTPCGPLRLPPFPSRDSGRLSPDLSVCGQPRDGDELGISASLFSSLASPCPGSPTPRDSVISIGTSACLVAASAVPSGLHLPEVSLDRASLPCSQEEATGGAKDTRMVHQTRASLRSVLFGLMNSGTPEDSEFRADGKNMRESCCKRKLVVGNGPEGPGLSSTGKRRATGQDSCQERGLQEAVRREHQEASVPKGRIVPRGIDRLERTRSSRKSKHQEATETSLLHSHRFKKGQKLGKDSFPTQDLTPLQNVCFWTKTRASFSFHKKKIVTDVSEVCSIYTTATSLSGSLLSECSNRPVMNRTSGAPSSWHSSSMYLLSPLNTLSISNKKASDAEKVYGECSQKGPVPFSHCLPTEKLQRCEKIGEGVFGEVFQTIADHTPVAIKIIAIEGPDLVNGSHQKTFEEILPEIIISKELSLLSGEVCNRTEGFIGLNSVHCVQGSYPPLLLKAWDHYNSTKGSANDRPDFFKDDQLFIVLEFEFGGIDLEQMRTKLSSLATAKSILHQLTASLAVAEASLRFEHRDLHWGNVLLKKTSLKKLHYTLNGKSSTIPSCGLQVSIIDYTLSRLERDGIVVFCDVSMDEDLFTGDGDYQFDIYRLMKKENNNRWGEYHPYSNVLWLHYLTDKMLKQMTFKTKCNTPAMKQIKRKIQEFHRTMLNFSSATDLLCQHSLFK

[9] = Inhibition of rapamycin-induced autophagy in human MCF7 cells expressing eGFP-tagged LC3 incubated for 3 hrs in presence of chloroquine by Hoechst staining based fluorescence microscopic analysis; assay type: functional, cell-based
[10] = target: T1, Inactive tyrosine-protein kinase PEAK1; assay: Inhibition of PEAK1 (unknown origin) relative to control; conditions: concentration not given here; in short: as §1
[11] = tested on: T2, Discoidin domain-containing receptor 2 (Homo sapiens), Q16832 [N456S]; assay: Inhibition of GST/His-tagged human recombinant DDR2 N456S mutant (422 to 855 residues) expressed in baculovirus expression system relative to control; conditions: concentration not given here
[12] = target: T3, Serine/threonine-protein kinase haspin (Homo sapiens); assay: Inhibition of GST-tagged human recombinant haspin (471 to 798 residues) expressed in insect cells relative to control; conditions: concentration not given here; in short: as §1
MCF7 [13] = assay: Inhibition of mitochondrial complex IV in human MCF7 cells expressing LC3 by Seahorse XF plasma membrane permeabilizer analysis; assay type: cell membranes; in short: as §3
MCF7 [14] = assay: Inhibition of starvation-induced autophagy in human MCF7 cells assessed as reduction of LC3-II lipidation at 1 uM in presence of chloroquine by immunoblotting analysis; assay type: functional, cell-based; in short: as §2
[15] = target: Cyclin-dependent kinase 19 (Homo sapiens) (UniProt Q9BWU1); assay: Inhibition of GST-tagged human recombinant CDK11 (1 to 795 residues) expressed in baculovirus expression system relative to control; conditions: concentration not given here; in short: as §1
[16] = target: T4, Serine/threonine-protein kinase haspin (Homo sapiens, UniProt Q8TF76); assay: Inhibition of GST-tagged human recombinant haspin (471 to 798 residues) expressed in insect cells; in short: as §1
T4 sequence (Q8TF76 whole entry): T3 sequence (whole entry)

Bos taurus = organism: Bos taurus; assay: Inhibition of NADH-Coenyme Q reductase in bovine heart mitochondria; conditions: dose 0.3-10 µM
In short: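 Isolated bovine heart mitochondria were assayed for NADH-coenzyme Q reductase activity across a dose range of compound. Rotenone served as the control inhibitor. Data are mean ± SD, n = 2.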

[17] = target: T1, Inactive tyrosine-protein kinase PEAK1; assay: Inhibition of PEAK1 (unknown origin) at 1 uM relative to control; in short: as §4

For `O=C(c1ccc2c(c1)OCCO2)C1CCN(c2ncnc3sccc23)CC1`, the IC50 [1] was greater than 1000 nM, the IC50 [2] was 620 nM and the inhibition (HEK-293T) was “Active”. For the same compound, the inhibition (MCF7 [3]) was “Active”, the inhibition [4] was 70% and the inhibition [5] was 58%. For the same compound, the inhibition (HeLa) was “Active”, the inhibition (MCF7 [6]) was “inactive” and the IC50 [7] was 20 nM. The inhibition [8] was 51%, the IC50 [9] was 180 nM and the inhibition [10] was 68%. For the same compound, the inhibition [11] was 38%, the inhibition [12] was 33% and the inhibition (MCF7 [13]) was “inactive”. For the same compound, the inhibition (MCF7 [14]) was “Active”, the inhibition [15] was 47% and the IC50 [16] was greater than 1000 nM. The inhibition (Bos taurus) was “Dose-Dependent Effect” and the inhibition [17] was 83%.
